Holding throughout (format): functional
The species named for test [1] is Mus musculus. The test is described as follows: Hypervitaminosis A dose, a measure of toxicity, in mice was determined. The method, boiled down:
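Mice received retinoid suspended in water with 0.1% carboxymethylcellulose and 0.01% Triton X-100. Dosing was ip daily Mon–Fri in week 1 and Mon–Thu in week 2. Symptoms were scored one day after the last injection: weight loss, skin redness/scaling, hair loss, nose/mouth mucosal changes, bone fractures. The value is the lowest daily dose at which 2 of 3 mice show one or more symptoms.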

Test [2] relates to Mus musculus. The test is described as follows: Antipapilloma activity was measured in mice as percentage effect by ip administration at the dose of 5 mg/kg/day. Particulars: route intraperitoneal.
Test [3] concerns Mus musculus. The test is described as follows: Antipapilloma activity was measured in mice as percentage effect by ip administration at the dose of 10 mg/kg/day. Particulars: route intraperitoneal.
For test [4], the system named is Mus musculus. The test is described as follows: Antipapilloma activity was measured in mice as percentage effect by ip administration at the dose of 40 mg/kg/day. Particulars: route intraperitoneal.
Test [5] relates to Mus musculus. The test is described as follows: Antipapilloma activity was measured in mice as percentage effect by ip administration at the dose of 20 mg/kg/day. Particulars: route intraperitoneal.
The subject of test [6] is Mus musculus. The test is described as follows: Antipapilloma activity was measured in mice as percentage effect by ip administration at the dose of 80 mg/kg/day. Particulars: route intraperitoneal.

For `COC(=O)/C=C(C)/C=C/C(F)=C(C)/C=C/c1c(C)cc(OC)c(C)c1C`, in the test filed under Mus musculus [1], the Dose worked out at 50 mg/kg. Besides, the Effect was -28% in the test with Mus musculus [2], -35% with Mus musculus [3], -79% in the test on Mus musculus [4] and -60% with Mus musculus [5].
For `COC(=O)/C=C(C)/C=C/C(F)=C(C)/C=C/c1c(Cl)cc(OC)c(C)c1C`, in the test listed under Mus musculus [1], the Dose came to 200 mg/kg. In the test with Mus musculus [4], the Effect is recorded as -41%.
In the test listed under Mus musculus [1], `COC(=O)/C=C(C)/C=C/C(F)=C(C)/C=C/c1c(Cl)cc(OC)c(C)c1Cl` returned a Dose of 200 mg/kg. In addition, the Effect in the test with Mus musculus [6] is on record as -64%.
The like results for `COC(=O)/C=C(C)/C=C/C(F)=C(C)/C=C/c1c(Cl)cc(OC)c(Cl)c1Cl` were, in that order, >200 mg/kg and -58%.
Consider `COC(=O)/C=C(C)/C=C/C(F)=C(C)/C=C/c1c(C)cc(OC)c(C)c1Cl`, for which the Dose in the test listed under Mus musculus [1] is 50 mg/kg. Also, the Effect in the test with Mus musculus [5] was -56%.
For `COC(=O)/C=C(C)/C=C/C(F)=C(C)/C=C/c1c(C)cc(C)c(Cl)c1C`, the Dose in the test listed under Mus musculus [1] worked out at 200 mg/kg. Moreover, the Effect in the test with Mus musculus [6] was -48%.

The record behind these values is ChEMBL document CHEMBL1122138, “Fluorinated retinoic acids and their analogues. 3. Synthesis and biological activity of aromatic 6-fluoro analogues” (1982).
